Measured values reported in ChEMBL document CHEMBL4385647, “Design, synthesis and biological evaluation of 3-hydroxyquinazoline-2,4(1H,3H)-diones as dual inhibitors of HIV-1 reverse transcriptase-associated RNase H and integrase” (Bioorg Med Chem, 2019).
Active and inactive are the calls of the source. The calls are words filed in the database; no cut-off is given here.

What was measured:
[1] = tested on: Human immunodeficiency virus 1; test: Antiviral activity against HIV1 3B infected in human MT4 cells incubated for 5 days by MTT assay; type: functional, organism-based; settings: Human immunodeficiency virus 1, 3B, MT4, 120 h
In short: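 MT-4 cells resuspended at 6×10^5 cells/mL and infected with 100-300 CCID50 of HIV-1 IIIB or HIV-2 ROD. Serial five-fold compound dilutions were tested in triplicate wells. After 5 days, viability was measured by MTT reduction with absorbance read at 540 and 690 nm, using the median OD of two or three wells.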

[2] = Cytotoxicity in mock-infected human MT4 cells assessed as reduction in cell viability incubated for 5 days by MTT assay; type: cell-based
In short: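 Mock-infected MT-4 cells at 6×10^5 cells/mL were exposed to serial five-fold compound dilutions in triplicate wells in parallel with the infected series. After 5 days, viability was read by MTT at 540 and 690 nm from the median OD of two or three wells.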

[3] = biological target: Human immunodeficiency virus type 1 reverse transcriptase (Human immunodeficiency virus 1, UniProt Q72547); test: Inhibition of HIV1 reverse transcriptase RNase H activity expressed in Escherichia coli using 32P-labeled template 31Trna RNA and DNA oligonucleotide 21P
[4] = biological target: Human immunodeficiency virus type 1 integrase (Human immunodeficiency virus 1) (UniProt Q7ZJM1); test: Inhibition of strand transfer activity of HIV1 integrase expressed in Escherichia coli at 10 uM using DNA complexes containing 32P-labeled INT1ST and non-labeled INT2
Chain of Human immunodeficiency virus type 1 integrase (Human immunodeficiency virus 1) (Q7ZJM1 as listed by the source): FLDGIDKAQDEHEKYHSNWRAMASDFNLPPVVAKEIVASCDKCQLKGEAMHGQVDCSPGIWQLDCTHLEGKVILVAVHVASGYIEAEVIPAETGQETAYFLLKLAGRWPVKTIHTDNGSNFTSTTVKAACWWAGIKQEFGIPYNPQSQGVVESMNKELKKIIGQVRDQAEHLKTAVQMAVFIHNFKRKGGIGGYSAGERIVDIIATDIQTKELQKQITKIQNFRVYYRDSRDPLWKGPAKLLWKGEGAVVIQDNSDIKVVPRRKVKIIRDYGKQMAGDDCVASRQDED
In short: (§1)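 Wild-type HIV-1 IN, expressed in E. coli, was assayed for strand transfer with DNA complexes of 32P-labeled INT1ST and unlabeled INT2 at 1% DMSO. Percent inhibition was measured at […].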

[5] = biological target: Human immunodeficiency virus type 1 integrase (Human immunodeficiency virus 1) (UniProt Q7ZJM1); test: Inhibition of strand transfer activity of HIV1 integrase expressed in Escherichia coli at 0.1 to 10 uM using DNA complexes containing 32P-labeled INT1ST and non-labeled INT2; in short: as §1
[6] = biological target: T1, Human immunodeficiency virus type 1 integrase (Human immunodeficiency virus 1, UniProt Q7ZJM1); test: Inhibition of HIV integrase strand transfer activity
T1 sequence (Q7ZJM1 whole entry): as the sequence (Q7ZJM1 as listed by the source) above

[7] = Inhibition of HIV reverse transcriptase RNase H activity; set-up: species or system Human immunodeficiency virus
In short: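 Wild-type HIV-1 BH10 RT (20-40 nM), expressed in E. coli, was incubated at 37°C in 50 mM Tris-HCl pH 8.0, 50 mM NaCl, 5 mM MgCl2 and 5% DMSO. Cleaved substrate was quantified over 0.2-100 μM compound against a DMSO-only control. IC50 was taken from dose-response curves.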

[8] = biological target: T1, Human immunodeficiency virus type 1 integrase; test: Inhibition of strand transfer activity of HIV1 integrase expressed in Escherichia coli using DNA complexes containing 32P-labeled INT1ST and non-labeled INT2
[9] = Apparent permeability in human Caco2 cells by LC analysis; type: ADME, cell-based; settings: Caco-2
In short: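 Transport was measured across Caco-2 cell monolayers, with nadolol and metoprolol as controls. Papp (cm/s) was calculated as (dCr/dt)×Vr/(A×C0), where dCr/dt is the cumulative receiver-chamber concentration over time.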

Structure (SMILES)	EC50 [1] [µM]	CC50 at 120 h [2] [µM]	IC50 [3] [µM]	further results
O=c1[nH]c2ccc(NS(=O)(=O)c3cccc(C(F)(F)F)c3)cc2c(=O)n1O	> 176	176	2	–
O=c1[nH]c2cc(NS(=O)(=O)c3ccc4ccccc4c3)ccc2c(=O)n1O	> 220	220	20.1	inhibition [4]: 50 to 60%; inhibition [5]: Active
O=C(NCc1c(F)cc(F)cc1F)c1cn2c(c(O)c1=O)C(=O)N1[C@H]3CC[C@H](C3)O[C@@H]1C2 [BICTEGRAVIR]	–	–	–	IC50 [6]: 7.5 nM
CCOC(=O)C(=O)CC(=O)/C=C/c1cccn1Cc1ccccc1Cl	–	–	–	IC50 [7]: 7300 nM
NS(=O)(=O)c1ccc(-c2ccc(Cn3cc(O)c(=O)c(C(=O)O)c3)cc2)cc1	–	–	–	IC50 [7]: 650 nM
Cc1cc(C)c(S(=O)(=O)Nc2ccc3c(=O)n(O)c(=O)[nH]c3c2)c(C)c1	> 154	154	3.24	–
O=C1Cc2cc(Cc3ccc(-c4ccccc4)cc3)ccc2C(=O)N1O	–	–	–	IC50 [7]: 800 nM
O=c1[nH]c2ccc(NS(=O)(=O)c3ccccc3)cc2c(=O)n1O	> 213	213	1.19	–
O=c1[nH]c2ccc(NS(=O)(=O)c3ccc4ccccc4c3)cc2c(=O)n1O	> 208	208	0.41	IC50 [8]: 850 nM; Papp [9]: < 0.19 ×10⁻⁶ cm/s
O=C(Nc1ccc2c(=O)n(O)c(=O)[nH]c2c1)c1cccc(F)c1	> 39.8	39.8	3.73	–
CC(C)(C)NCC(O)COc1cccc2c1CC(O)C(O)C2 (stereo unspecified) [NADOLOL]	–	–	–	Papp [9]: 0.09 ×10⁻⁶ cm/s
Cc1nnc(C(=O)NC(C)(C)c2nc(C(=O)NCc3ccc(F)cc3)c(O)c(=O)n2C)o1	0.015	6.51	–	–
CC(C)(C)c1ccc(S(=O)(=O)Nc2ccc3c(=O)n(O)c(=O)[nH]c3c2)cc1	> 307	307	5.88	inhibition [4]: 50 to 60%; inhibition [5]: Active
O=C(Nc1ccc2c(=O)n(O)c(=O)[nH]c2c1)c1ccc(F)cc1	> 43	43	3.73	–
O=C(Nc1ccc2c(=O)n(O)c(=O)[nH]c2c1)c1ccccc1	> 36.6	36.6	2.52	–
CC(C)c1ccc(O)c(=O)c(O)c1 [BETA-THUJAPLICINOL]	> 2.83	2.83	1.98	IC50 [7]: 3800 nM
COCCc1ccc(OCC(O)CNC(C)C)cc1 (stereo unspecified) [METOPROLOL]	–	–	–	Papp [9]: 14.7 ×10⁻⁶ cm/s
O=C(Nc1ccc2c(=O)n(O)c(=O)[nH]c2c1)c1ccc(C(F)(F)F)cc1	> 316	316	6.09	–
O=c1[nH]c2ccc(NS(=O)(=O)c3ccc(F)cc3)cc2c(=O)n1O	> 199	199	2.25	–
COc1ccc(Cc2nc(O)c(O)c(C(=O)O)n2)cc1Br	–	–	–	IC50 [7]: 1400 nM
O=c1[nH]c2cc(NS(=O)(=O)c3ccc(-c4ccccc4)cc3)ccc2c(=O)n1O	> 305	> 305	11.7	–
Cc1cccc(S(=O)(=O)Nc2ccc3c(=O)n(O)c(=O)[nH]c3c2)c1	> 310	310	4.1	–
O=c1[nH]c2cc(NS(=O)(=O)c3cccc(C(F)(F)F)c3)ccc2c(=O)n1O	> 80.2	80.2	5.33	–
Cc1ccc(C(=O)Nc2ccc3c(=O)n(O)c(=O)[nH]c3c2)cc1	> 10.9	10.9	2.74	–
O=c1[nH]c2cc(NS(=O)(=O)c3ccc(F)cc3)ccc2c(=O)n1O	> 356	> 356	5.68	–
O=C(Nc1ccc2[nH]c(=O)n(O)c(=O)c2c1)c1ccccc1F	> 168	168	4.29	–
NCc1ccc(-c2ccc(Cc3cc(=O)n(O)c4ncccc34)cc2)cc1	–	–	–	IC50 [7]: 45 nM
